Results reported in ChEMBL document CHEMBL1821580, “Design, synthesis and bioevaluation of novel candidate selective estrogen receptor modulators” (Eur J Med Chem, 2011).
Calls of active or inactive are those of the source. The calls are words filed in the database; no cut-off is given here.

What was measured:
[1] = system: L1210; assay: Cytostatic activity against mouse L1210 cells after 2 days by coulter counter assay; format: functional, cell-based; conditions: L1210, 48 h
Method in brief: (§1)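 Tumor cells seeded in 96-well plates and exposed to a range of compound concentrations. Exposure was 2 days for L1210 and 3 days for Molt4/C8 and CEM. Cell number was counted on a Coulter particle counter. IC50 is the concentration inhibiting proliferation by 50%. Run in triplicate.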

[2] = system: CCRF-CEM; assay: Cytostatic activity against human CEM cells after 3 days by coulter counter assay; format: functional, cell-based; conditions: 72 h; method in brief: as §1
[3] = system: MOLT-4; assay: Cytostatic activity against human Molt4/C8 cells after 3 days by coulter counter assay; format: functional, cell-based; conditions: MOLT-4, 72 h; method in brief: as §1
[4] = system: MCF7; assay: Cytotoxicity activity against human MCF7 cells by MTS assay; format: functional, cell-based
Method in brief: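 MCF-7 cells in DMEM with 10% heat-inactivated FBS, seeded at 30,000 cells/well in 24-well plates. After compound treatment, viability was read by MTS assay (CellTiter 96 AQueous). Run in triplicate.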

[5] = biological target: T1, Estrogen receptor (Homo sapiens) (UniProt P03372); assay: Binding affinity to estrogen receptor alpha in human MCF7 cells assessed as NR peptide-ERalpha complex formation at 25 uM by colorimetric ELISA; format: cell-based
T1 sequence (whole entry): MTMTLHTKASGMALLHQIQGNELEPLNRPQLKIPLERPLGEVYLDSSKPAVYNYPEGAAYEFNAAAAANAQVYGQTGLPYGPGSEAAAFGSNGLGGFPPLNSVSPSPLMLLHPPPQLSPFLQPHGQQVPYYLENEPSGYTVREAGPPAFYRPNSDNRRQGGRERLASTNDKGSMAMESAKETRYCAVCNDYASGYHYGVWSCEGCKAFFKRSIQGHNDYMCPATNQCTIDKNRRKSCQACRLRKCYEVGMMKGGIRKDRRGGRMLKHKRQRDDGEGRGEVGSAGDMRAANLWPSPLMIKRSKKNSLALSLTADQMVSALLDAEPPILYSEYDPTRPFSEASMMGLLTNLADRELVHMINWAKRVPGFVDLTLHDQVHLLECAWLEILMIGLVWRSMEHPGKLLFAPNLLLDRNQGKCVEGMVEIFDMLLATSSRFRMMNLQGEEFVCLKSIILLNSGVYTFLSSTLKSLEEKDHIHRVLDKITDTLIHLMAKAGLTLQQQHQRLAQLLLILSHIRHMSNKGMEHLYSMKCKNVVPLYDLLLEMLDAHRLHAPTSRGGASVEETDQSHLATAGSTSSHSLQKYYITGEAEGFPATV

[6] = biological target: T1, Estrogen receptor (Homo sapiens); assay: Binding affinity to estrogen receptor alpha in human MCF7 cells assessed as NR peptide-ERalpha complex formation at 2.5 uM by colorimetric ELISA; format: cell-based

SMILES | IC50 [1] | IC50 [2] | IC50 [3] | IC50 [4] | Activity [5] | Activity [6]
Oc1ccc2ccccc2c1C(c1ccccc1)N1CCC(O)CC1 (configuration not stated) | 50 µM | 36 µM | 43 µM |  |  | 
COc1ccc(C(c2c(O)ccc3ccccc23)N2CCC(O)CC2)cc1 (configuration not stated) | 42 µM | 14 µM | 35 µM |  |  | 
Oc1ccc2ccccc2c1C(c1ccc(Cl)c(Cl)c1)N1CCC(O)CC1 (configuration not stated) | 43 µM | 17 µM | 36 µM |  |  | 
CC(=O)OC1CCN(C(c2ccc3c(c2)OCO3)c2c(O)ccc3ccccc23)CC1 (configuration not stated) | 48 µM | 51 µM | 69 µM |  |  | 
CC(=O)OC1CCN(C(c2ccccn2)c2c(O)ccc3ccccc23)CC1 (configuration not stated) | 92 µM | 55 µM | 49 µM |  |  | 
CN(C)CCOc1ccc(Cc2c(O)ccc3ccccc23)cc1 |  |  |  | 10.2 µM |  | 
CCN(CC)CCOc1ccc(Cc2c(O)ccc3ccccc23)cc1 |  |  |  | 6.2 µM |  | 
CC(C)N(CCOc1ccc(Cc2c(O)ccc3ccccc23)cc1)C(C)C |  |  |  | 7.54 µM |  | 
Oc1ccc2ccccc2c1Cc1ccc(OCCN2CCCC2)cc1 |  |  |  | 6.71 µM |  | 
Oc1ccc2ccccc2c1Cc1ccc(OCCN2CCCCC2)cc1 |  |  |  | 6.82 µM |  | 
Oc1ccc2ccccc2c1Cc1ccc(OCCN2CCOCC2)cc1 |  |  |  | > 25 µM |  | 
CC1CCN(CCOc2ccc(Cc3c(O)ccc4ccccc34)cc2)CC1 |  |  |  | 4.38 µM | Active | Active
Oc1ccc2ccccc2c1Cc1ccc(OCCN2CCCCCC2)cc1 |  |  |  | 6.21 µM |  | 
CN(C)CCOc1ccc(C(c2c(O)ccc3ccccc23)N2CCC(O)CC2)cc1 (racemic) |  |  |  | 22.6 µM |  | 
CCN(CC)CCOc1ccc(C(c2c(O)ccc3ccccc23)N2CCC(O)CC2)cc1 (racemic) |  |  |  | 19 µM |  | 
CC(C)N(CCOc1ccc(C(c2c(O)ccc3ccccc23)N2CCC(O)CC2)cc1)C(C)C (racemic) |  |  |  | 52.3 µM |  | 
Oc1ccc2ccccc2c1C(c1ccc(OCCN2CCCC2)cc1)N1CCC(O)CC1 (racemic) |  |  |  | 37.5 µM |  | 
Oc1ccc2ccccc2c1C(c1ccc(OCCN2CCCCC2)cc1)N1CCC(O)CC1 (racemic) |  |  |  | 36.4 µM |  | 

SMILES | IC50 [1] | IC50 [2] | IC50 [3] | IC50 [4] | Activity [5] | Activity [6]
Oc1ccc2ccccc2c1C(c1ccc(OCCN2CCOCC2)cc1)N1CCC(O)CC1 (racemic) |  |  |  | 424 µM |  | 
Oc1ccc2ccccc2c1C(c1ccncc1)N1CCC(O)CC1 (single isomer, unassigned; (+)) | 154 µM | 133 µM | 107 µM |  |  | 
Oc1ccc2ccccc2c1C(c1ccccn1)N1CCC(O)CC1 (single isomer, unassigned; (+)) | 118 µM | 54 µM | 52 µM |  |  | 
CC(=O)OC1CCN(C(c2ccccc2)c2c(O)ccc3ccccc23)CC1 (single isomer, unassigned; (+)) | 58 µM | 31 µM | 38 µM |  |  | 
CC(=O)OC1CCN(C(c2ccc(F)cc2)c2c(O)ccc3ccccc23)CC1 (single isomer, unassigned; (+)) | 45 µM | 27 µM | 40 µM |  |  | 
CC(=O)OC1CCN(C(c2ccc(Cl)cc2)c2c(O)ccc3ccccc23)CC1 (single isomer, unassigned; (+)) | 41 µM | 28 µM | 35 µM |  |  | 
CC(=O)OC1CCN(C(c2ccc(C)cc2)c2c(O)ccc3ccccc23)CC1 (single isomer, unassigned; (+)) | 45 µM | 35 µM | 47 µM |  |  | 
COc1ccc(C(c2c(O)ccc3ccccc23)N2CCC(OC(C)=O)CC2)cc1 (single isomer, unassigned; (+)) | 43 µM | 22 µM | 42 µM |  |  | 
CC(=O)OC1CCN(C(c2ccc(Cl)c(Cl)c2)c2c(O)ccc3ccccc23)CC1 (single isomer, unassigned; (+)) | 31 µM | 15 µM | 34 µM |  |  | 
COc1ccc(C(c2c(O)ccc3ccccc23)N2CCC(OC(C)=O)CC2)cc1OC (single isomer, unassigned; (+)) | 48 µM | 24 µM | 12 µM |  |  | 
Oc1ccc2ccccc2c1C(c1ccc(F)cc1)N1CCC(O)CC1 (single isomer, unassigned; (-)) | 44 µM | 24 µM | 41 µM |  |  | 
Oc1ccc2ccccc2c1C(c1ccc(Cl)cc1)N1CCC(O)CC1 (single isomer, unassigned; (-)) | 46 µM | 19 µM | 33 µM |  |  | 
Cc1ccc(C(c2c(O)ccc3ccccc23)N2CCC(O)CC2)cc1 (single isomer, unassigned; (-)) | 44 µM | 29 µM | 39 µM |  |  | 
COc1ccc(C(c2c(O)ccc3ccccc23)N2CCC(O)CC2)cc1OC (single isomer, unassigned; (-)) | 50 µM | 25 µM | 18 µM |  |  | 
Oc1ccc2ccccc2c1C(c1ccc2c(c1)OCO2)N1CCC(O)CC1 (single isomer, unassigned; (-)) | 45 µM | 37 µM | 44 µM |  |  | 
CC(=O)OC1CCN(C(c2ccncc2)c2c(O)ccc3ccccc23)CC1 (single isomer, unassigned; (-)) | 80 µM | 79 µM | 59 µM |  |  | 
CC/C(=C(\c1ccccc1)c1ccc(OCCN(C)C)cc1)c1ccccc1 [TAMOXIFEN] |  |  |  | 31 µM |  | 
